Measured values taken from ChEMBL document CHEMBL2169835, “Flavonoid dimers as novel, potent antileishmanial agents” (J Med Chem, 2012).

Key:
[1] = tested on: RAW264.7; assay: Cytotoxicity against mouse RAW264.7 cells after 72 hrs by MTS assay; type: cell-based; settings: RAW264.7, 72 h
In short: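 RAW 264.7 murine macrophage line was plated at 1 × 10^4 cells per well in supplemented DMEM. Cells received a graded compound series for 72 h at 37 °C, 5% CO2, with a maximum of 1% DMSO. Viability was measured by MTS with PMS coupling at OD 490 nm, as percent of untreated control. The IC50 was the concentration reducing OD by half, given as mean ± SEM, N = 1–4.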

[2] = tested on: Leishmania donovani; assay: Antimicrobial activity against SSG-resistant Leishmania donovani 39 amastigote infected in mouse peritoneal macrophages assessed as inhibition of parasite growth after 72 hrs by Giemsa staining method; type: functional, organism-based; settings: Leishmania donovani, 39, 72 h
In short: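 Mouse peritoneal elicited macrophages were seeded on coverslips at 1 × 10^5 cells per well in DMEM with 10% heat-inactivated FBS and left to attach overnight. They were infected overnight with late-log Ld39 promastigotes (parasite:macrophage 20:1) at 37 °C, 5% CO2, then washed. Compounds were applied for 72 h at 37 °C. Giemsa-stained amastigotes per 100 macrophages gave IC50; N = 1−3.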

[3] = Cytotoxicity against mouse Peritoneal macrophages cells after 72 hrs by MTS assay; type: cell-based; settings: Peritoneal macrophage cell
In short: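 Primary mouse peritoneal elicited macrophages were seeded at 2 × 10^4 cells per well in DMEM with 10% heat-inactivated FBS. They were exposed to graded doses for 72 h at 37 °C in 5% CO2. Survival was read by MTS/PMS tetrazolium reduction (OD 490 nm) relative to untreated control. The IC50 was the concentration halving OD. Results are mean ± SEM of 1–4 independent experiments.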

[4] = Therapeutic index, ratio of IC50 for mouse Peritoneal macrophages to IC50 for SSG-resistant Leishmania donovani 39 promastigote; settings: read-out: Ratio IC50
In short: (§1)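 Index is PEM cytotoxicity IC50 over promastigote IC50. For PEM, cells were seeded at 2 × 10^4 per well in supplemented DMEM, given graded doses for 72 h at 37 °C, 5% CO2, and read by MTS survival.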

[5] = tested on: Leishmania donovani; assay: Antimicrobial activity against pentamidine-resistant Leishmania donovani AG83PentR50 promastigote assessed as inhibition of parasite growth after 72 hrs by MTS assay; type: functional, organism-based; settings: AG83PentR50, 72 h
In short: (§2)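 Promastigotes were grown in Schneider's medium pH 6.9 with 10% heat-inactivated FBS at 27 °C, seeded at 1 × 10^5 per well, and exposed to serial concentrations for 72 h at 27 °C. Compounds were in DMSO (≤1% final) or water. MTS:PMS (20:1) was added for 4 h, then OD490 was read. Survival was % of untreated control; IC50 = concentration halving OD; N = 1−4.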

[6] = Therapeutic index, ratio of IC50 for mouse PEM cells to IC50 for wild-type Leishmania donovani AG83 promastigote; type: cell-based; settings: read-out: Ratio IC50; in short: as §1
[7] = tested on: Leishmania donovani; assay: Antimicrobial activity against wild-type Leishmania donovani AG83 promastigote assessed as inhibition of parasite growth after 72 hrs by MTS assay; type: functional, organism-based; settings: AG83, 72 h
In short: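 Promastigotes were grown in Schneider's medium pH 6.9 with 10% heat-inactivated FBS at 27 °C, seeded at 1 × 10^5 per well, and exposed to serial concentrations for 72 h at 27 °C. Compounds were in DMSO (≤1% final) or water. MTS:PMS (20:1) was added for 4 h, then OD490 was read.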

[8] = Therapeutic index, ratio of IC50 for mouse Peritoneal macrophages to IC50 for SSG-resistant Leishmania donovani 39 amastigote infected in mouse peritoneal macrophages; settings: read-out: Ratio IC50
[9] = Therapeutic index, ratio of IC50 for mouse Peritoneal macrophages to IC50 for pentamidine-resistant Leishmania donovani AG83PentR50 promastigote; settings: read-out: Ratio IC50; in short: as §1
[10] = tested on: Leishmania donovani; assay: Selectivity ratio of IC50 for compound-resistant Leishmania donovani AG83PentR50 promastigote to IC50 for wild-type Leishmania donovani AG83 promastigote; type: functional
[11] = tested on: Leishmania donovani; assay: Antimicrobial activity against SSG-resistant Leishmania donovani 39 promastigote assessed as inhibition of parasite growth after 72 hrs by MTS assay; type: functional, organism-based; settings: Leishmania donovani, 39, 72 h; in short: as §2
[12] = tested on: Leishmania donovani; assay: Selectivity ratio of IC50 for Leishmania donovani promastigote to IC50 for SSG-resistant Leishmania donovani 39 amastigote infected in mouse peritoneal macrophages; type: functional
[13] = tested on: Leishmania donovani; assay: Antimicrobial activity against axenically grown Leishmania donovani amastigotes; type: functional, organism-based

Molecule	IC50 [1]	IC50 [2]	IC50 [3]	selectivity ratio [4]	IC50 [5]	selectivity ratio [6]	IC50 [7]	selectivity ratio [8]	selectivity ratio [9]	Ratio IC50 [10]	IC50 [11]	Ratio IC50 [12]	IC50 [13]
N=C(N)c1ccc(OCCCCCOc2ccc(C(=N)N)cc2)cc1 [PENTAMIDINE]	30 µM	> 30 µM	30.4 µM	5.7	54.8 µM	2.2	13.9 µM	< 1	0.6	3.9	5.3 µM		
O=c1cc(-c2ccc(O)c(O)c2)oc2cc(O)cc(O)c12 [LUTEOLIN]	43.2 µM	7.7 µM	77.7 µM	0.9	90.9 µM	0.7	114 µM	10.1	0.9		89 µM	12	
sodium stibogluconate												11	
O=c1c(O)c(-c2ccc(O)c(O)c2)oc2cc(O)cc(O)c12 [QUERCETIN]	95.6 µM	6 µM	> 100 µM	> 1	69.6 µM	> 1	103 µM	> 16.7	> 1.4		> 100 µM	17	
O=c1cc(-c2ccc(OCCOCCN(CCOCCOc3ccc(-c4cc(=O)c5ccccc5o4)cc3)Cc3ccccn3)cc2)oc2ccccc12	53 µM	4.1 µM	> 33 µM				5 µM	> 8			4.2 µM		
COc1ccc(-c2cc(=O)c3c(O)cc(O)c(-c4cc(-c5cc(=O)c6c(O)cc(OC)cc6o5)ccc4OC)c3o2)cc1 [SCIADOPITISIN]													8.2 µM
NC[C@@H]1O[C@H](O[C@H]2[C@@H](O)[C@H](O[C@@H]3[C@@H](O)[C@H](N)C[C@H](N)[C@H]3O[C@H]3O[C@H](CO)[C@@H](O)[C@H](O)[C@H]3N)O[C@@H]2CO)[C@H](N)[C@@H](O)[C@@H]1O [PAROMOMYCIN]	> 100 µM	41 µM	> 100 µM	> 4.1	85.5 µM	> 1.6	62.6 µM	> 2.4	> 1.2		24.5 µM		
COc1c(-c2ccc(OCCOCCN(CCOCCOc3ccc(-c4oc5ccccc5c(=O)c4OC)cc3)Cc3ccncc3)cc2)oc2ccccc2c1=O		5.2 µM	> 50 µM				0.98 µM	> 9.6			0.98 µM		
